Reference: ChEMBL document CHEMBL2040743, “Pipestelides A-C: cyclodepsipeptides from the Pacific marine sponge Pipestela candelabra” (J Nat Prod, 2012)
pIC50: −log10 of the molar value.

Columns and labels:
KB [1] = experiment: Inhibition of cell proliferation of human KB cells at 1 uM after 72 hrs by CellTiter 96 assay; format: functional
Summary of the method: (§1)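 KB cells from NCI grown in D-MEM with 10% fetal calf serum and antibiotics under 5% CO2. 600 cells/well, compound in DMSO added 24 h after seeding (1% DMSO final), exposure 72 h. MTS reagent for 3 h at 37 °C, A490. % inhibition = (1 − OD treated/OD DMSO control) × 100, mean ± SE of triplicates.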

KB [2] = experiment: Growth inhibition of human KB cells after 72 hrs by CellTiter 96 assay; format: functional, cell-based
Summary of the method: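 NCI KB cells in D-MEM with 10% fetal calf serum and antibiotics, 5% CO2. 600 cells/well, dosed 24 h after plating from DMSO stocks, 1% DMSO final. Tested from 5 nM to 100 μM for 72 h, then 3 h at 37 °C with MTS reagent and A490 read. IC50 taken from separate duplicate experiments, values given individually.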

KB [3] = experiment: Inhibition of cell proliferation of human KB cells at 10 uM after 72 hrs by CellTiter assay; format: functional; summary of the method: as §1

| SMILES | inhibition at 1 µM (KB [1]) [%] | pIC50 (KB [2]) | inhibition at 10 µM (KB [3]) [%] |
| --- | --- | --- | --- |
| CC[C@H]1NC(=O)[C@@H](C)C/C(C)=C/[C@H](C)C[C@H](C)OC(=O)C[C@H](c2ccc(O)cc2)NC(=O)[C@@H](Cc2c(Br)[nH]c3ccccc23)N(C)C1=O [JASPAMIDE D] | 100 | 8.36 | 100 |
| C/C(=C\[C@H](C)C[C@H](C)O)C[C@H](C)C(=O)N[C@@H](C)C(=O)N(C)[C@H](Cc1c(Br)[nH]c2ccccc12)C(=O)N[C@H](CC(=O)O)c1ccc(O)cc1 [JASPLAKINOLIDE Z1] | – | – | 30 |
| C=C1C[C@H](C)C(=O)N[C@@H](C)C(=O)N(C)[C@H](Cc2c(Br)[nH]c3ccccc23)C(=O)N[C@@H](c2ccc(O)cc2)CC(=O)O[C@@H](C)C[C@@H](C)C1=O [JASPLAKINOLIDE B] | 99 | 7.54 | 99 |
| C/C1=C\[C@H](C)C[C@H](C)OC(=O)C[C@H](c2ccc(O)cc2)NC(=O)[C@@H](Cc2c(Br)[nH]c3ccccc23)N(C)C(=O)[C@H](CO)NC(=O)[C@@H](C)C1 [JASPAMIDE E] | 100 | 6.92 | 100 |
| C/C1=C\[C@H](C)C[C@H](C)OC(=O)C[C@H](c2ccc(O)c(Br)c2)NC(=O)[C@@H](Cc2c(Br)[nH]c3ccccc23)N(C)C(=O)[C@H](C)NC(=O)[C@@H](C)C1 [PIPESTELIDE A] | 100 | 7.00 | 100 |
| C=C1C[C@H](C)C(=O)N[C@@H](C)C(=O)N(C)[C@H](Cc2c(Br)[nH]c3ccccc23)C(=O)N[C@@H](c2ccc(O)cc2)CC(=O)O[C@@H](C)C[C@@H](C)[C@@H]1O [JASPLAKINOLIDE CB] | 75 | – | 100 |
| C[C@@H]1NC(=O)[C@@H](C)C/C(CO)=C/[C@H](C)C[C@H](C)OC(=O)C[C@H](c2ccc(O)cc2)NC(=O)[C@@H](Cc2c(Br)[nH]c3ccccc23)N(C)C1=O [JASPAMIDE L] | 100 | 6.67 | 99 |
| C/C1=C\[C@H](C)C[C@H](C)OC(=O)C[C@H](c2ccc(O)cc2)NC(=O)[C@@H](Cc2c(Br)[nH]c3ccccc23)N(C)C(=O)[C@H](C)NC(=O)[C@@H](C)C1 [JASPAMIDE] | 99 | 7.89 | 100 |
| C/C1=C\[C@H](C)C[C@H](C)OC(=O)C[C@H](c2ccc(O)cc2)NC(=O)[C@@H](Cc2c(Br)[nH]c3ccccc23)N(C)C(=O)[C@H](C)NC(=O)[C@@H](C)C1O (stereo partly drawn) [JASPAMIDE K] | 100 | 5.47 | 100 |
| C/C1=C/[C@H](C)C(=O)N[C@@H](C)C(=O)N(C)[C@H](Cc2c(Br)[nH]c3ccccc23)C(=O)N[C@@H](c2ccc(O)cc2)CC(=O)O[C@@H](C)C[C@@H](C)[C@H]1O [PIPESTELIDE B] | 0 | – | 100 |
| C=C1C[C@H](C)C(=O)N[C@@H](C)C(=O)N(C)[C@H](Cc2c(Br)[nH]c3ccccc23)C(=O)N[C@@H](c2ccc(O)cc2)CC(=O)O[C@@H](C)C[C@@H](C)[C@H]1O [JASPLAKINOLIDE CA] | 0 | – | 80 |
